Measurements collected from several papers.
Protocols differ between the studies behind these lines.
Target: Vascular endothelial growth factor receptor 2 (KDR, Homo sapiens, UniProt P35968)

| SMILES | assay | setting | endpoint | result |
| --- | --- | --- | --- | --- |
| O=C(O)[C@H]1O[C@@H](Oc2cc(O)c3c(=O)cc(-c4ccc(O)c(O)c4)oc3c2)[C@H](O)[C@@H](O)[C@@H]1O | enzyme activity, inhibitor, TR-FRET | 40 µM | inhibition | 83.9% |
| COc1ccc2[nH]c3c4[nH]c5ccc(OC)cc5c4c4c(c3c2c1)C(=O)NC4=O | binding, competition with immobilised ligand | 1 µM | remaining binding | 59% |
| COc1ccc2oc(-c3ccc4nc(N)oc4c3)c/c(=N\c3ccccc3NC(=O)CCN)c2c1 | binding | 1 µM | remaining binding | 103% |
| CO[C@@H]1[C@H](N(C)C(=O)c2ccccc2)C[C@H]2O[C@]1(C)n1c3ccccc3c3c4c(c5c6ccccc6n2c5c31)C(=O)NC4 | enzyme activity, inhibitor | 1 µM | inhibition | 67% |
| Cc1ccc(NC(=O)c2ccnc(C(F)(F)F)c2)cc1-c1cc(OCCO)nc(N2CCOCC2)c1 | binding, competition with immobilised ligand | 1 µM | remaining binding | 85% |
| CC#CC(=O)N1CCC[C@H]1c1nc(-c2ccc(C(=O)Nc3ccccn3)cc2)c2c(N)nccn12 | enzyme activity, inhibitor | 1 µM | inhibition | 0% |
| N#Cc1ccc(NC(=O)Nc2ccccc2)cc1 | cell-free assay, competition with immobilised ligand | 25 µM | remaining binding | 96% |
| C#Cc1cnc(Nc2ccnc(CO)c2)nc1Nc1ccccc1S(C)(=O)=NC#N (stereo not shown) | cell-free assay | 1 µM | remaining signal | 41% |
| C[C@@H]1O[C@@H](O[C@H]2[C@H](Oc3cc(O)c4c(=O)cc(-c5ccc(O)cc5)oc4c3)O[C@H](CO)[C@@H](O)[C@@H]2O)[C@H](O)[C@H](O)[C@H]1O | enzyme activity, inhibitor, TR-FRET | 40 µM | inhibition | 8.3% |
| CCCCC(=O)Nc1ccc(-c2ccc3ncn(CCC)c(=O)c3c2)cn1 | binding, competition with immobilised ligand | 0.5 µM | remaining binding | 95% |
